Scp1 inh – Scp-1 (human) phosphatase inhibition; Q9GZU7; inhibition, % at 20 µM; actives 0.88% (n = 340,000); AID 493091; Recombinant Scp1, phosphopeptide, malachite green phosphate absorbance;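 active = inhibition above about 50% at 20 µM, limit read from the data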;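 also: plate controls were DMSO wells with enzyme for no effect and wells lacking enzyme for full effect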
Target sequence (Q9GZU7 76-261 limits assumed): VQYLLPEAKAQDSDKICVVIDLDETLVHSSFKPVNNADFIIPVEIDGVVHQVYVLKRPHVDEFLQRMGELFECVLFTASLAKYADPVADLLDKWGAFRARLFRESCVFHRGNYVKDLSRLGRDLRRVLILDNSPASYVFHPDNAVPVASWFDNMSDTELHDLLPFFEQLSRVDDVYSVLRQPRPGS
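assay system = SCP-1 phosphatase catalytic domain, residues 76-261 | buffer or medium = 50 mM Tris acetate pH 5.5, 0.005% Tween-20, 10 mM MgCl2 | incubation = enzyme reaction 45 min at room temperature, colour 5 min, stabilisation 30 min | signal = Phosphate-binding colour reagent, absorbance read at 630 nm | measure = % inhibition at 20 µM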
LMPTP inh – LMPTP (human) inhibition. recombinant LMPTP-A, OMFP fluorogenic substrate, fluorescence intensity. inhibition, % at 20 µM. actives 0.22% (n = 360,000);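 active = compounds that cut the enzyme signal by at least half of the control window in the single-dose screen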;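 also: plate controls were DMSO wells with enzyme plus substrate for no effect and substrate without enzyme for full effect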
Target sequence (P24666 whole entry, looked up): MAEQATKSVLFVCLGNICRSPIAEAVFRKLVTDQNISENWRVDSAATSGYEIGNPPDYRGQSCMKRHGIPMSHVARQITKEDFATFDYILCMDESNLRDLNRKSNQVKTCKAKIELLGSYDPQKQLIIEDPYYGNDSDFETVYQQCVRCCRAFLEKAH
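Material: LMPTP-A; amount: 0.625 nM enzyme; doses: single 20 µM dose; times: reaction 50 min, room temperature, dark; technique: fluorescence intensity of OMFP turnover product; benchmarks: no-enzyme and uninhibited controls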
SUMO1 PPI mod – modulators of human SUMO1-mediated protein-protein interactions; SUMO1 binding to a labelled peptide, TR-FRET, 1 h; inhibition, % at 20 µM; actives 0.33% (n = 360,000); in the data active = inhibition above about 37%
Target sequence (P63165 whole entry, looked up): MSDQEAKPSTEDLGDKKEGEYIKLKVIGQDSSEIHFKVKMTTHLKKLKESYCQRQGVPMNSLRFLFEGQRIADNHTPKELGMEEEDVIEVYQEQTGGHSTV
STEP inh – inhibitors of human striatal-enriched phosphatase STEP; inhibition, % at 20 µM; actives 0.25% (n = 360,000); P54829; recombinant STEP, OMFP fluorogenic substrate, fluorescence; AID 588621;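 active = inhibition at 20 µM, scaled per plate between control wells, above about 37%, limit read from the data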;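 also: 0% = DMSO with enzyme and substrate and 100% = substrate only without enzyme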
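System: STEP phosphatase, cell-free reaction; Buffer or medium: Bis-Tris pH 6.0 buffer with DTT, detergent; Incubation: 20 min at room temperature, dark; Measured by: fluorescence, 480/540 nm.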
DNMT1 block – DNMT1 (human) enzyme inhibition | DNMT1 molecular beacon, Hinp1I cleavage, fluorescence | inhibition (reported as % activation of signal), % at 10 µM | actives 0.83% (n = 360,000) | AID 588458; in the data active = inhibition above about 50%
DNMT1 interf DR – shows spectral interference in the DNMT1 beacon assay; shares compounds with DNMT1 block; molecular beacon fluorescence, spectral interference counter-screen; IC50, µM; 200 tested, under 10 active; AID 602382; call rule not given here
DNMT1 confirm – confirmation of human DNMT1 inhibitors | shares compounds with DNMT1 block | DNMT1 molecular beacon HinP1I cleavage, fluorescence | inhibition, % at 10 µM | actives 8% (n = 2,300) | AID 602385;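 active = average inhibition of at least 30% in the single-concentration confirmation test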
DNMT1 interf – beacon fluorescence artifact counter-screen. shares compounds with DNMT1 block. DNMT1 molecular beacon spectral interference counterscreen, fluorescence 485/520. activation (fluorescence interference), % at 10 µM. actives 1% (n = 2,300). AID 602387;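 active = activation of at least 30% at 10 µM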;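 also: DNMT1 catalytic domain with a HinP1I cleavage step and a FAM/dabcyl DNA beacon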
Numbers without * were called inactive; . = no result given. The list is not random: actives were taken first. Their share in the collection is about 1.8%.

SMILES | Scp1 inh | LMPTP inh | SUMO1 PPI mod | STEP inh | DNMT1 block | DNMT1 confirm | DNMT1 interf | others
CCCn1c(C)nc2c(c1=O)c1nc3ccccc3nc1n2CCC1=CCCCC1 | 3 | 1 | -11 | 3 | -1 | . | .
Cc1ccc(C)c(OCC(=O)NNC(=O)c2ccc(NC(=O)C3CC3)cc2)c1 | -2 | -1 | 4 | -3 | -1 | . | .
Cc1ccc(Cn2c(=N)c(C(=O)NCc3ccco3)cc3c(=O)n4ccccc4nc32)cc1 | 33 | 59* | -5 | 5 | 82* | 3 | -5
CN(c1cc(Cl)c2c(c1)OCO2)c1cc2c(c3c1ccn3C)C1CCC2C1 (configuration not stated) | . | 6 | 0 | 3 | 9 | . | .
CC1=NN(c2ccccc2)C(=O)/C1=C\C=C\c1ccccc1 | -21 | 4 | 15 | 2 | 8 | . | .
CCCc1cc(=O)[nH]c(SCC(=O)Nc2cccc(S(=O)(=O)N3CCCCC3)c2)n1 | 1 | -1 | 9 | 2 | -3 | . | .
COc1ccccc1CN(C(=O)CNC(=O)c1ccco1)C(C(=O)NCC1CCCO1)c1ccccc1 (configuration not stated) | -5 | -1 | -2 | -1 | 0 | . | .
Cc1cccc(-c2nc(NCCCN(C)C)c3ccccc3n2)c1 | -6 | 35 | -33 | -4 | -17 | . | .
COc1ccc([C@H]2CC(=O)C=C(c3cccc(CO)c3)C2)cc1 | -14 | 1 | -24 | 1 | 1 | . | .
COc1ccc(CNC(=O)C2CC(c3ccccc3C(F)(F)F)=NO2)cc1 (configuration not stated) | -3 | 0 | 5 | 0 | 72* | 7 | 6
Cn1c(=O)c2ncn(CC(=O)NCCOc3ccccc3)c2n(C)c1=O | -8 | -1 | 0 | -2 | 4 | . | .
Cc1cccc(NS(=O)(=O)c2ccc(OCC(=O)N3CCCC3)cc2)c1 | -10 | 0 | 5 | 1 | 1 | . | .
COC(=O)C1=C(O)/C(=C\c2ccc(CNC(=O)C(=O)Nc3ccc(C)c(C)c3)o2)N=C1C | -1 | 8 | 11 | 4 | 86* | 6 | 11
Cc1ccc(-c2[nH]ncc2/C=N/n2c(COc3ccccc3C)nc3ccccc3c2=O)cc1 | -4 | 0 | 2 | 3 | 70* | 0 | -2
COc1cccc(N(C(=O)Cn2nnc(-c3ccc(Cl)cc3)n2)C(C(=O)NCC2CCCO2)c2ccc(C)cc2)c1 (configuration not stated) | -3 | 0 | 2 | 0 | 59* | 2 | 0
O=C(c1cccc(-n2cccc2)c1)N1CCN(S(=O)(=O)c2ccccc2)CC1 | . | 38 | 76* | 13 | 97* | 12 | 0
O=C(N/C(=C/c1ccccc1Cl)C(=O)N1CCCCC1)c1ccco1 | 1 | -1 | 3 | -1 | 0 | . | .
Cc1cc(C(=O)Nc2cc(C)on2)on1 | -1 | 0 | 8 | -4 | 81* | 6 | 1
Cc1cc(=O)oc2cc(NC(=O)COc3ccccc3[N+](=O)[O-])ccc12 | 40 | 5 | 31 | 10 | 72* | 4 | -2
Cc1cc(SCC(=O)NC(=O)NCc2ccco2)nc2c(C)cccc12 | 41 | -2 | 6 | 3 | 53* | 0 | 0
O=[N+]([O-])c1ccccc1/C=C/C=N/n1c(-c2cc(-c3ccccc3)n[nH]2)n[nH]c1=S | 15 | -10 | 11 | 7 | 53* | 20 | -4
COCCOC1CCN(C(=O)C2CCC(=O)N(CCc3ccccc3)C2)CC1 (configuration not stated) | 0 | -1 | -2 | 1 | 3 | . | .
C/C(COc1ccccc1)=N\NC(=O)c1nnn(-c2nonc2N)c1CSc1ccc(C)cc1 | . | 0 | 2 | -1 | -4 | . | .
CC(C)(C)c1ccc(NC(=O)c2cc(C3CCCN(S(=O)(=O)c4cccc5cccnc45)C3)on2)cc1 (configuration not stated) | . | 1 | -5 | 1 | -4 | . | .
Clc1ccc2c(N/N=C/c3cccc(Br)c3)ccnc2c1 | -17 | 3 | 1 | 6 | 80* | 4 | 3
SMILES | Scp1 inh | LMPTP inh | SUMO1 PPI mod | STEP inh | DNMT1 block | DNMT1 confirm | DNMT1 interf | others
O=C(/C=C/c1ccco1)NC(=S)Nc1cccc(-c2nc3ccccc3s2)c1 | -14 | 5 | 23 | -1 | 32 | . | .
Cc1cccc(NC(=O)CCc2nc3sc4c(c3c(=O)[nH]2)CCCC4)c1 | 4 | 0 | 0 | -2 | 4 | . | .
COc1cc(OC)cc(-c2c(-c3cccs3)c3cc(-c4ccc(C(N)=O)cc4)ccc3n2C)c1 | 1 | 0 | -17 | -1 | 54* | 1 | 2
Cc1ccc(/C=C/C(=O)O)cc1S(=O)(=O)Nc1ccc(C(=O)O)cc1 | -1 | -1 | 11 | -1 | 67* | 2 | 24
Cc1cc(/C=C2\SC(=S)NC2=O)c(C)n1C1CC1 | -5 | 3 | 10 | 1 | 66* | 5 | 2
Cn1c(=O)c(C(=O)CN2CCc3ccccc32)c(N)n(Cc2ccccc2)c1=O | -6 | 1 | -1 | 3 | -24 | . | .
O=C(COC(=O)c1cc(=O)c2ccccc2o1)NCc1ccc(Cl)cc1 | . | -2 | 3 | -2 | 57* | 1 | 1
CCNC(=O)N(C)C[C@H]1N[C@@](C)(C(=O)OC)[C@H]2C(=O)N(Cc3ccccc3)C(=O)[C@@H]12 | -11 | -1 | 1 | -2 | 8 | . | .
O=C(COC(=O)Cc1ccsc1)Nc1ccc(Cl)c(S(=O)(=O)N2CCOCC2)c1 | -5 | 0 | -2 | -2 | 77* | 1 | 3
O=C(CN1C(=O)/C(=C\c2ccco2)SC1=S)Nc1ccc(O)cc1C(=O)O | 57* | 44 | 87* | 80* | 90* | 14 | 1
O=C(c1cccc(-n2cccc2)c1)N1CCN(S(=O)(=O)c2c(F)cccc2F)CC1 | 28 | -8 | 0 | 4 | 20 | . | .
Cc1cc2cc(C)c3nnc(SCC(=O)Nc4ccc(S(=O)(=O)N5CCCCC5)cc4)n3c2cc1C | -1 | 0 | 2 | -2 | 56* | 2 | 0
Cc1ccc(NC(=O)CN(C)C(=O)COC(=O)CCS(=O)(=O)c2ccc(C)cc2)cc1 | -7 | 0 | -1 | -1 | 3 | . | .
CC(=O)Nc1cc(-c2ccc(CO)cc2)cn2c(-c3ccc(F)cc3)cnc12 | . | 0 | -14 | -1 | -4 | . | .
O=C(CSc1nc2c(sc3ccccc32)c(=O)n1CCc1ccccc1)NCc1ccco1 | 5 | -1 | 0 | 2 | 65* | 3 | -4
COc1ccc(/C=N/Nc2ncnc3c2[nH]c2ccccc23)c(OC)c1OC | 6 | 0 | -3 | -1 | 20 | . | .
COc1ccccc1CNC(=O)COC(=O)c1cc(-c2ccco2)nc2ccccc12 | 83* | 43 | 13 | 23 | 100* | 27 | 2 | DNMT1 interf DR=>99
O=C(Nc1cccc(S(=O)(=O)NC2=NCCC2)c1)c1cc(-c2ccco2)nc2ccccc12 | 90* | 61* | 23 | 6 | 99* | 56* | -2 | DNMT1 interf DR=>99
